The text below walks through data of ChEMBL document CHEMBL1799938, “Synthesis and identification of new 4-arylidene curcumin analogues as potential anticancer agents targeting nuclear factor-κB signaling pathway” (J Med Chem, 2010).

For assay [1], the target named is T1, Inhibitor of nuclear factor kappa-B kinase subunit beta (Homo sapiens) (UniProt O14920).
T1 sequence (whole entry): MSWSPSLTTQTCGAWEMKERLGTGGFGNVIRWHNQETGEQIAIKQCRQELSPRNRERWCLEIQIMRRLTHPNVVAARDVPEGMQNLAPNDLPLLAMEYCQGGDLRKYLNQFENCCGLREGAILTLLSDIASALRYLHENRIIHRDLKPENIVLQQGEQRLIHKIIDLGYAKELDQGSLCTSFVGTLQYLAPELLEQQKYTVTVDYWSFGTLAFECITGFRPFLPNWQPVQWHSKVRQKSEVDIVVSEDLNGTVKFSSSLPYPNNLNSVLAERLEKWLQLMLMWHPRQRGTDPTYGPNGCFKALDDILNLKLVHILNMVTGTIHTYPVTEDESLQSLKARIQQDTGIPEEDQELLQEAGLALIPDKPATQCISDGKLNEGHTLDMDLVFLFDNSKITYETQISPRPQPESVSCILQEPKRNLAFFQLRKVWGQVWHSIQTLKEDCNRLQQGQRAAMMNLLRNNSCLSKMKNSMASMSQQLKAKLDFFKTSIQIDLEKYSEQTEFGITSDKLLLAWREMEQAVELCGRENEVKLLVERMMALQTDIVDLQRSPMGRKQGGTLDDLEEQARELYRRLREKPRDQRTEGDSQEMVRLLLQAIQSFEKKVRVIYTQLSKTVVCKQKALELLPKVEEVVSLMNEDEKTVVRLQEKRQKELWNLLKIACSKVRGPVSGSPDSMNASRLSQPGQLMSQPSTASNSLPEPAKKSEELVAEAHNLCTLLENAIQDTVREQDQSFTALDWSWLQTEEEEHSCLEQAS
Put plainly: Inhibition of recombinant IKK-beta assessed as inhibition of incorporation of [gamma32P] to GST-IkappaBalpha after 30 mins by scintillation counting. The essentials:
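Activated recombinant IKKβ (40 ng) preincubated with compounds 30 min at room temperature in MOPS buffer pH 7.0. Reaction started with Mg-ATP mix (100 μM ATP, 15 mM MgCl2), 5 μg GST-IκBα and 0.5 μCi [γ-32P]ATP in 25 μl, run 30 min at 30°C. Stopped by boiling in SDS buffer, resolved by 12.5% SDS-PAGE, autoradiographed. Excised bands quantified by scintillation counting.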

The subject of assay [2] is A549. Put plainly: Growth inhibition of human A549 cells after 48 hrs by sulforhodamine B assay. It is filed as functional. As to conditions: A549, 48 h. (Sulforhodamine B stains cellular protein and so reports cell mass.)
For assay [3], the system named is A549. The assay is described as follows: Growth inhibition of human A549 cells after 72 hrs by alamar blue method. As to conditions: A549, 72 h. The assay is classed as functional. Summed up: (§1)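 Cells kept in RPMI with 10% FBS and penicillin/streptomycin at 37°C, 5% CO2. Plated in 384-well format, dosed the next day, then incubated 72 hr before Alamar Blue read-out. GI50 is the concentration lowering viability by 50% versus solvent-vehicle control cells at the end of incubation.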
For orientation: Resazurin is reduced to fluorescent resorufin, in cell work by metabolically active cells.

The subject of assay [4] is NCI-H157. Put plainly: Growth inhibition of human NCI-H157 cells after 72 hrs by alamar blue method. The assay is classed as functional. As to conditions: NCI-H157, 72 h. Summed up: as §1
Assay [5] has as its system A549. Put plainly: (§2) Inhibition of TNF-alpha-induced NFkappaB nuclear translocation in human A549 cells preincubated for 30 mins before TNFalpha challenge and measured 30 post TNFalpha challenge by fluorescence method. It is filed as cell-based.
The nature of assay [6]: as §2. The assay is classed as cell-based.
The target in assay [7] is T2, Inhibitor of NF-kappa-B kinase (IKK) (Homo sapiens, UniProt O14920+O15111+Q9Y6K9). Put plainly: Inhibition of IKK in human A549 cells assessed as inhibition of TNF-alpha-induced IkappaB degradation at 0.5 to 25 uM preincubated for 4 hrs before TNFalpha challenge measured after 20 mins by Western blot analysis. The assay is classed as cell-based. The essentials: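 A549 cells pretreated with compounds at indicated doses, then TNFα (10 ng/ml) added for a further 20 min. Cells lysed in NP-40 buffer (1.0% NP-40, 10 mM Hepes pH 7.4, 150 mM NaCl, phosphatase and protease inhibitors). Equal lysate volumes run on 12.5% SDS-PAGE, transferred to nitrocellulose, milk-blocked, and total IκB detected by Western blot.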
For orientation: In western blotting, separated proteins are transferred to a membrane and probed.

Assay [8] can be described thus: Growth inhibition of human NCI-H1944 cells after 72 hrs by alamar blue method. To be noted: NCI-H1944, 72 h. It is filed as functional. The essentials: as §1
The subject of assay [9] is NCI-H460. Put plainly: Growth inhibition of human H460 cells after 72 hrs by alamar blue method. It is filed as functional. To be noted: NCI-H460, 72 h. Summed up:
as §1

Assay [10] addresses T2, Inhibitor of NF-kappa-B kinase (IKK). Put plainly: Inhibition of IKK in human A549 cells assessed as inhibition of TNF-alpha-induced IkappaB phosphorylation preincubated for 30 mins before TNFalpha challenge. It is filed as cell-based. The essentials: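 A549 cells pretreated 30 min with compounds before TNFα (10 ng/ml). Whole-cell NP-40 lysates prepared 7 min after TNFα, run on 12.5% SDS-PAGE and Western blotted with anti-pS32 IκB antibody. Membrane then stripped and reprobed for total IκB.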

In assay [11] the test system is A549. The assay is described as follows: Anticlonogenic activity against human A549 cells assessed as inhibition of colony formation of cells treated at 0.2 uM with test compound after cell plating and every 3 days thereafter and measured on day 9 after colonies formed by SRB assay. The assay is classed as functional. Summed up: (§3)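 A549 cells plated at 200 cells/well, incubated overnight, then exposed to compound or DMSO vehicle; medium and compound renewed every 3 days. On day 9, colonies fixed with 10% TCA for 30 min at 4°C, water-washed, SRB-stained and rinsed with 1% acetic acid. Plates scanned, colonies counted and normalized to DMSO control.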

The subject of assay [12] is A549. Put plainly: Anticlonogenic activity against human A549 cells assessed as inhibition of colony formation of cells treated at 4 uM with test compound after cell plating and every 3 days thereafter and measured on day 9 after colonies formed by SRB assay. It is filed as functional, cell-based. Summed up:
as §3

Assay [13] relates to A549. Put plainly: Anticlonogenic activity against human A549 cells assessed as inhibition of colony formation of cells treated at 0.4 uM with test compound after cell plating and every 3 days thereafter and measured on day 9 after colonies formed by SRB assay. The assay is classed as functional. Summed up: as §3

Activity calls are given as the source filed them. The calls are words filed in the database; no cut-off is given here.

T2 sequence (O15111 whole entry, one chain of several): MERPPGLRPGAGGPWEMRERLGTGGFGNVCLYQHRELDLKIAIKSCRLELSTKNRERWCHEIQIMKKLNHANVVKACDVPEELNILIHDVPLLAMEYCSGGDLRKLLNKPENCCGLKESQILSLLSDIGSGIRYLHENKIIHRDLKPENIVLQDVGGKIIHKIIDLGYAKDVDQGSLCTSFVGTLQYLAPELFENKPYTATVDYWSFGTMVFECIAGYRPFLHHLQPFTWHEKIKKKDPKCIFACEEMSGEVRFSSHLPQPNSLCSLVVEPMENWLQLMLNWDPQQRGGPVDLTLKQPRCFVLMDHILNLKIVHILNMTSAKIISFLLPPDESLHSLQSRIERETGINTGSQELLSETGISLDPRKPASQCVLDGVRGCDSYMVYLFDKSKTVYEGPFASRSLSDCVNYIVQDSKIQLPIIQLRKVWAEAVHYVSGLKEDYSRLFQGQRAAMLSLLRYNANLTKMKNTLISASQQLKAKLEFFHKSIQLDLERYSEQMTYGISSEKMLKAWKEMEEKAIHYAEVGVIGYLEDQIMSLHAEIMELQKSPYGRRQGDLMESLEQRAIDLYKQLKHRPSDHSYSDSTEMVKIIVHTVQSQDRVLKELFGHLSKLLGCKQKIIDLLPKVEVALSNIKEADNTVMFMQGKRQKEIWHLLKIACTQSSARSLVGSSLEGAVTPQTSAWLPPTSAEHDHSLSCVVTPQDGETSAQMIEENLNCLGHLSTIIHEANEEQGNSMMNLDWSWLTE
T2 sequence (Q9Y6K9 whole entry, one chain of several): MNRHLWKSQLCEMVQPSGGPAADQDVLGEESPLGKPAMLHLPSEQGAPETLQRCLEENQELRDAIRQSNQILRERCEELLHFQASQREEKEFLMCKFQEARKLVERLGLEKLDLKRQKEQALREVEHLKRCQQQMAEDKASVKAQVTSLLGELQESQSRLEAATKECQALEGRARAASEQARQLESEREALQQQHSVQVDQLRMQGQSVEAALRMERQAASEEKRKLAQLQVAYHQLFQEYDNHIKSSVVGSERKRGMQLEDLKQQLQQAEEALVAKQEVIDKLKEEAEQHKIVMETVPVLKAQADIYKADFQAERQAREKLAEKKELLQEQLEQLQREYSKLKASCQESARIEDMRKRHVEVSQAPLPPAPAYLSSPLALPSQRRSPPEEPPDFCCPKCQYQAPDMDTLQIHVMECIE

On to `COc1ccc(/C=C/C(=O)C(=Cc2ccc(F)cc2)C(=O)/C=C/c2ccc(OC)c(OC)c2)cc1OC`, for which the inhibition result in assay [1] and in assay [5] was “Dose-dependent effect” in each case. Besides, the GI50 in assay [2] came to 550 nM; in [3], 700 nM; in assay [4], 280 nM; in assay [8], 280 nM; in assay [9] it was 270 nM. Also, the concentration for half-maximal inhibition (IC50) in [6] amounted to 1100 nM; in [10] it was 2200 nM. The inhibition entry in assay [7] is “Active”. The inhibition at 0.2 µM in [11] worked out at 50%.
On to `COc1cc(/C=C/C(=O)CC(=O)/C=C/c2ccc(O)c(OC)c2)ccc1O` [CURCUMIN], for which the GI50 in assay [2] came to 15200 nM; in assay [3], 9440 nM; in assay [4] it was 19200 nM; in assay [8], 16200 nM; in [9] it was 12100 nM. This compound also showed an IC50 in assay [6] of 9500 nM. Moreover, the result in assay [12] was Active.
Take `COc1cc(C=C(C(=O)/C=C/c2ccc(OC)c(OC)c2)C(=O)/C=C/c2ccc(OC)c(OC)c2)ccc1O`: in assay [1], the inhibition result was “Dose-dependent effect”. The GI50 in [2] is 530 nM; in [3] it was 720 nM; in assay [4], 160 nM; in assay [8], 70 nM; in assay [9], 130 nM. Besides, the values for the half-inhibitory concentration (IC50) in assay [6] and in [10] were 1000 nM and 2800 nM, respectively. The inhibition entry in assay [7] is “Active”. Further, the inhibition at 0.2 µM in assay [11] worked out at 50%.
As to `COc1cc(/C=C/C(=O)C(=Cc2cccc(OC)c2OC)C(=O)/C=C/c2ccc(O)c(OC)c2)ccc1O`, the inhibition entry in [1] was “Dose-dependent effect”. Also, the GI50 in [2] came to 420 nM; in assay [3], 930 nM; in [4], 530 nM; in [8] it was 330 nM; in [9], 300 nM. In addition, the IC50 in assay [6] came to 1700 nM; in [10], 5000 nM. Moreover, the inhibition entry in assay [7] is “Active”. Moreover, the inhibition at 0.4 µM in assay [13] is 50%.

Broadly, the inhibition is how much of the control response was suppressed. By GI50 is commonly meant the concentration giving 50% growth inhibition. High values mean less potent growth inhibition, low ones more potent growth inhibition. For orientation: IC50 means the concentration that gives 50% inhibition.
